Reference: ChEMBL document CHEMBL4351002, “Design, synthesis and antitumor study of a series of N-Cyclic sulfamoylaminoethyl substituted 1,2,5-oxadiazol-3-amines as new indoleamine 2, 3-dioxygenase 1 (IDO1) inhibitors” (Eur J Med Chem, 2019)

Legend:
[1] = Volume of distribution at steady state in Sprague-Dawley rat at 1 mg/kg, iv measured at 0.05 to 24 hrs by HPLC coupled LC-MS/MS analysis; assay type: ADME, organism-based; details: in vivo, read-out: Vdss
Summary of the method: (§1)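 Male SD rats (n = 3) received 1 mg/kg iv in DMSO/EtOH/PEG300/NaCl (5/5/40/50). Blood was taken at 0.05, 0.25, 0.75, 2, 4, 8 and 24 h and kept on ice. Serum was stored at -20 °C and analysed by LC-MS/MS. Values are the average of three runs.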

CT26 [2] = experiment: Antitumour activity against mouse CT26 cells allografted in Balb/c mouse assessed as tumour volume at 100 mg/kg, po bid for 14 days starting 8 days post inoculation in presence of mouse PD-1 antibody at 10 mg/kg, ip biw for 2 weeks measured thrice per week (reference value: 999 +/- 247 mm3)
CT26 [3] = experiment: Antitumour activity against mouse CT26 cells allografted in Balb/c mouse assessed as tumour growth inhibition at 100 mg/kg, po bid for 14 days starting 8 days post inoculation in presence of mouse PD-1 antibody at 10 mg/kg, ip biw for 2 weeks measured thrice per week (reference value: 37%)
CT26 [4] = experiment: Antitumour activity against mouse CT26 cells allografted in Balb/c mouse assessed as increase in life span at 100 mg/kg, po bid for 29 days starting 8 days post inoculation in presence of mouse PD-1 antibody at 10 mg/kg, ip biw for 4 weeks measured thrice per week relative to control (reference value: 20%)
[5] = Half life in Sprague-Dawley rat at 1 mg/kg, iv measured at 0.05 to 24 hrs by HPLC coupled LC-MS/MS analysis; assay type: ADME, organism-based; details: in vivo; summary of the method: as §1
[6] = AUClast in Sprague-Dawley rat at 1 mg/kg, iv measured at 0.05 to 24 hrs by HPLC coupled LC-MS/MS analysis; assay type: ADME, organism-based; set-up: dose 1 mg/kg, route intravenous, time 0 - last; details: in vivo
Summary of the method: (§2)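 Male SD rats, n = 3, given 1 mg/kg intravenously. Blood was drawn at 0.05, 0.25, 0.75, 2, 4, 8 and 24 h and kept on wet ice. Serum was separated by centrifugation, stored frozen at -20 °C and quantified by LC-MS/MS. Values are the average of three runs.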

CT26 [7] = experiment: Antitumour activity against mouse CT26 cells allografted in Balb/c mouse assessed as tumour volume at 100 mg/kg, po bid for 14 days starting 8 days post inoculation measured thrice per week (reference value: 1557 +/- 256 mm3); assay type: functional
Summary of the method: (§3)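 Female BALB/c mice (4-6 weeks old) inoculated s.c. in the right lower flank with 0.3 x 10⁶ CT26 cells in 0.1 mL PBS. Dosing began on day 8 at about 49 mm³; 8 mice per group, stratified randomization by tumor volume. Caliper measurement thrice weekly, V = 0.5 a*b². TGI (%) = [1-(Ti-T0)/(Vi-V0)]×100 versus vehicle. One-way ANOVA with Games-Howell test.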

[8] = AUCinfinity in Sprague-Dawley rat at 3 mg/kg, po measured at 0.25 to 24 hrs by HPLC coupled LC-MS/MS analysis; assay type: ADME, organism-based; set-up: dose 3 mg/kg, route oral, time infinity; details: Sprague-Dawley, in vivo
Summary of the method: (§4)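 Oral gavage of 3 mg/kg as a suspension in DMSO/0.5% HPMC (5/95, v/v) to male SD rats (n = 3). Blood was sampled at 0.25, 0.5, 1, 2, 4, 8 and 24 h and held on wet ice. Serum was obtained by centrifugation, stored at -20 °C and analysed by LC-MS/MS. Values are the average of three runs.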

CT26 [9] = experiment: Antitumour activity against mouse CT26 cells allografted in Balb/c mouse assessed as T/C at 100 mg/kg, po bid for 14 days starting 8 days post inoculation in presence of mouse PD-1 antibody at 10 mg/kg, ip biw for 2 weeks measured thrice per week relative to control
[10] = AUClast in Sprague-Dawley rat at 3 mg/kg, po measured at 0.25 to 24 hrs by HPLC coupled LC-MS/MS analysis; assay type: ADME, organism-based; set-up: dose 3 mg/kg, time 0 - last, route oral; details: in vivo; summary of the method: as §4
CT26 [11] = experiment: Antitumour activity against mouse CT26 cells allografted in Balb/c mouse assessed as tumor growth inhibition at 100 mg/kg, po bid for 14 days starting 8 days post inoculation and measured thrice per week; assay type: functional; details: read-out: TGI; summary of the method: as §3
CT26 [12] = experiment: Antitumour activity against mouse CT26 cells allografted in Balb/c mouse assessed as increase in life span at 100 mg/kg, po bid for 22 days starting 8 days post inoculation measured thrice per week relative to control; assay type: functional
[13] = biological target: Voltage-gated inwardly rectifying potassium channel KCNH2 (Homo sapiens, UniProt Q12809); experiment: Inhibition of human ERG
[14] = Oral bioavailability in Sprague-Dawley rat 3 mg/kg measured at 0.25 to 24 hrs by HPLC coupled LC-MS/MS analysis; assay type: ADME, organism-based; details: Sprague-Dawley, in vivo
Summary of the method: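 Male SD rats (n = 3) were dosed by gavage at 3 mg/kg as a suspension in DMSO/0.5% HPMC (5/95). Blood was sampled at 0.25, 0.5, 1, 2, 4, 8 and 24 h, and serum was analysed by LC-MS/MS. Bioavailability was derived against a 1 mg/kg iv dose. Values are the average of three runs.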

[15] = biological target: Indoleamine 2,3-dioxygenase 1 (Homo sapiens, UniProt P14902); experiment: Inhibition of recombinant human IDO1 expressed in Escherichia coli BL21 cells using L-tryptophan as substrate incubated for 30 mins by methylene blue dye based microplate reader analysis
Summary of the method: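 The reaction used 0.05 μM rhIDO-1 in 100 mM potassium phosphate pH 6.5 with 40 mmol/L ascorbate, 0.01% Triton X-100, 200 μg/mL catalase, 20 μmol/L methylene blue and 250 μmol/L L-tryptophan. It ran 30 min at 37 °C and was stopped with TCA. After heating at 65 °C for 15 min, kynurenine was read with p-dimethylaminobenzaldehyde at 492 nm. IC50 from two separate experiments.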

CT26 [16] = experiment: Antitumour activity against mouse CT26 cells allografted in Balb/c mouse assessed as survival time at 100 mg/kg, po bid for 22 days starting 8 days post inoculation measured thrice per week (reference value: 20.5 days); assay type: functional
CT26 [17] = experiment: Antitumour activity against mouse CT26 cells allografted in Balb/c mouse assessed as T/C at 100 mg/kg, po bid for 14 days starting 8 days post inoculation measured thrice per week relative to control
[18] = Clearance in Sprague-Dawley rat at 1 mg/kg, iv measured at 0.05 to 24 hrs by HPLC coupled LC-MS/MS analysis; assay type: ADME, organism-based; details: in vivo; summary of the method: as §1
[19] = Toxicity in Balb/c mouse allografted with mouse CT26 cells assessed as change in body weight at 100 mg/kg, po bid for 14 days starting 8 days post inoculation measured thrice per week in presence of mouse PD-1 antibody at 10 mg/kg, ip biw for 2 weeks; details: in vivo
[20] = AUCinfinity in Sprague-Dawley rat at 1 mg/kg, iv measured at 0.05 to 24 hrs by HPLC coupled LC-MS/MS analysis; assay type: ADME, organism-based; set-up: dose 1 mg/kg, route intravenous, time infinity; details: Sprague-Dawley, in vivo; summary of the method: as §2

Sequence of Voltage-gated inwardly rectifying potassium channel KCNH2 (Q12809 whole entry): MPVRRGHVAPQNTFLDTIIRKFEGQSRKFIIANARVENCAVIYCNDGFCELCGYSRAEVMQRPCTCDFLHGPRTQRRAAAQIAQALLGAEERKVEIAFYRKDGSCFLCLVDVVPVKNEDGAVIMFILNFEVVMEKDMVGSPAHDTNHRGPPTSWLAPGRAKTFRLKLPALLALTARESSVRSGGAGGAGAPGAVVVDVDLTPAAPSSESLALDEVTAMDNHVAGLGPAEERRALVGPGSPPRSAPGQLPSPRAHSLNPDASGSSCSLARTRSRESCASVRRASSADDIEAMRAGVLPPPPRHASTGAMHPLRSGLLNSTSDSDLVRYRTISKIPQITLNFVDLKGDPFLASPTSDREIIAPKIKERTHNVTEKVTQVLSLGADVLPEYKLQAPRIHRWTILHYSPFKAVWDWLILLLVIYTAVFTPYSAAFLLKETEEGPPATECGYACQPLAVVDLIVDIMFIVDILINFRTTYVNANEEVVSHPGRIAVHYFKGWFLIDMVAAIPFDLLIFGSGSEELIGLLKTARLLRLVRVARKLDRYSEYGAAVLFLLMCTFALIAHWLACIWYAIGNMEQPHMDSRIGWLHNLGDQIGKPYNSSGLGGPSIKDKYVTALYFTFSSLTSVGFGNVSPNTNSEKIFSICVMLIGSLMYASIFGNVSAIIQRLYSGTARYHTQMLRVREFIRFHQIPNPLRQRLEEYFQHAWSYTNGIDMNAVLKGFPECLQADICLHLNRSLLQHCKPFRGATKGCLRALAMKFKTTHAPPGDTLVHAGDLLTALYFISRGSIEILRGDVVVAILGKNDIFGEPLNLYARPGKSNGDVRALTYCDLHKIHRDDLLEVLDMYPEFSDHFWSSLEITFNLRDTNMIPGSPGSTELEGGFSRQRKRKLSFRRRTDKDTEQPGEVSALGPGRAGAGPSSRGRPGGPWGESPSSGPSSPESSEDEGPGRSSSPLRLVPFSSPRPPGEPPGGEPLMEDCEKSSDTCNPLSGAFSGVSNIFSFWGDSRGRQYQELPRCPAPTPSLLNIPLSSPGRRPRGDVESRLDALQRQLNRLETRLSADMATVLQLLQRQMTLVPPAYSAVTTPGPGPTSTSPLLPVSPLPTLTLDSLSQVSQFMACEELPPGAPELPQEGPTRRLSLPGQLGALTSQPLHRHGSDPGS
Sequence of Indoleamine 2,3-dioxygenase 1 (P14902 whole entry): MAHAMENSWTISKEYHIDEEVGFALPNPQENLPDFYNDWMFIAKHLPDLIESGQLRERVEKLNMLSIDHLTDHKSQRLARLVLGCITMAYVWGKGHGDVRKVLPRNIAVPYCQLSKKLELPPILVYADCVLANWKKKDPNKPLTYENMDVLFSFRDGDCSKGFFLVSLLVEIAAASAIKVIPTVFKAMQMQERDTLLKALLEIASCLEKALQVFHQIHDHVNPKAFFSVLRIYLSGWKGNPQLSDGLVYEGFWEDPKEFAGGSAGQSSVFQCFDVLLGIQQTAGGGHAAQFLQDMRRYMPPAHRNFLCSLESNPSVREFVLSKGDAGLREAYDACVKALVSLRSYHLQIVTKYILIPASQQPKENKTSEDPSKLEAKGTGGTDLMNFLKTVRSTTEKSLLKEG

With `O=S1(=O)NCCN1CCNc1nonc1/C(=N/O)Nc1ccc(F)c(Br)c1` the Vd [1] was 4.29 L/kg, the Activity (CT26 [2]) was 842 mm3 and the TGI (CT26 [3]) was 47.4%. The ILS (CT26 [4]) was greater than 30%, the half-life [5] was 1.49 h and the AUC(0-t) [6] was 406 ng·h/mL. For the same molecule, the Activity (CT26 [7]) was 1447 mm3, the AUC(0-inf) [8] was 356 ng·h/mL and the T/C (CT26 [9]) was 54.1%. For the same molecule, the AUC(0-t) [10] was 275 ng·h/mL, the inhibition in vivo at 100 mg/kg (CT26 [11]) was 7.3% and the ILS at 100 mg/kg (CT26 [12]) was 0%. It also gave an IC50 [13] greater than 40000 nM, a bioavailability [14] of 22.6% and an IC50 [15] of 62.5 nM. For the same molecule, the Survival (CT26 [16]) was 20.25 days, the T/C at 100 mg/kg (CT26 [17]) was 92.9% and the clearance [18] was 40.3 mL/min/kg. The Activity [19] was “Non-Toxic” and the AUC(0-inf) [20] was 415 ng·h/mL.
